Measurements reported in ChEMBL document CHEMBL2331184, “The synthesis and SAR of calcitonin gene-related peptide (CGRP) receptor antagonists derived from tyrosine surrogates. Part 2” (Bioorg Med Chem Lett, 2013).
pEC50, pIC50, pKi: −log10 of the molar value. Calls of active or inactive are those of the source. The calls are words filed in the database; no cut-off is given here.

tested on: not listed separately; assay: Plasma concentration in marmoset at 0.03 g/kg, sc after 15 mins; type: ADME, organism-based, Callithrix jacchus; conditions: 30 mg/kg
Outline: (§1)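 Marmosets were anesthetized. Facial blood flow was raised by iv haCGRP (10 µg/kg) given at −30, 15, 60 and 105 min and read by laser Doppler flowmetry. The antagonist (racemate) was given SC at 0 min and compared with vehicle-treated animals, n = 5. Plasma levels were taken at 15, 60 and 105 min.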

Q: For `Cc1cc(CC(NC(=O)N2CCC(N3Cc4ccccc4NC3=O)CC2)C(=O)N2CCC(N3CCCCC3)CC2)cc2cn[nH]c12` (racemic), which concentration at 0.25 h is on record?
A: 4.7 nM

tested on: Callithrix jacchus; assay: Inhibition of CGRP-induced increases in marmoset facial blood flow at 0.03 g/kg, sc after 60 to 105 mins by doppler flowmetry; type: functional, organism-based; conditions: not given; outline: as §1

Q: Which inhibition does the source give for `Cc1cc(CC(NC(=O)N2CCC(N3Cc4ccccc4NC3=O)CC2)C(=O)N2CCC(N3CCCCC3)CC2)cc2cn[nH]c12` (racemic) here?
A: Active

biological target: T1, Calcitonin gene-related peptide type 1 receptor (Homo sapiens, UniProt O60894+Q16602); assay: Binding affinity to CGRP receptor (unknown origin); conditions: not given
T1 sequence (Q16602 whole entry, one chain of several): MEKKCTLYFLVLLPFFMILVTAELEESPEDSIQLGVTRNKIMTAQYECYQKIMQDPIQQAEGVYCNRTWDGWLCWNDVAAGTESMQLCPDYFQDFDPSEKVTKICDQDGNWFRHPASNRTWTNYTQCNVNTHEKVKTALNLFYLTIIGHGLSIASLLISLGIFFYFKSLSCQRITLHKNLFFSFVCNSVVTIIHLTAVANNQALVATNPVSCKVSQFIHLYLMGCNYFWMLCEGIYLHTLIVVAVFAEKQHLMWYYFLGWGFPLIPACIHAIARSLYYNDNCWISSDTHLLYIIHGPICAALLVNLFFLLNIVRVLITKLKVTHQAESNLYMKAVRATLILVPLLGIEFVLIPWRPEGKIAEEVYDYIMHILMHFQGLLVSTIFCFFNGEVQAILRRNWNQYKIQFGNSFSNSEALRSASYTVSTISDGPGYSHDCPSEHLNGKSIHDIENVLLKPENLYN

Q: With `CCc1cc(CC(NC(=O)N2CCC(N3Cc4ccccc4NC3=O)CC2)C(=O)N2CCC(N3CCCCC3)CC2)cc2c(C)n[nH]c12` (racemic) as the compound, how does the pKi read?
A: 10.32

Q: With `Cc1cc(C[C@@H](NC(=O)N2CCC(N3Cc4ccccc4NC3=O)CC2)C(=O)N2CCC(N3CCCCC3)CC2)cc2cn[nH]c12` as the compound, how does the pKi read?
A: 11.14

Q: With `O=C(NC(Cc1cc(Cl)c2[nH]ncc2c1)C(=O)N1CCC(N2CCCCC2)CC1)N1CCC(N2Cc3ccccc3NC2=O)CC1` (racemic) as the compound, how does the pKi read?
A: 10.96

Q: With `O=C(N[C@H](Cc1cc2oc(=O)[nH]c2cc1Br)C(=O)N1CCC(N2CCCCC2)CC1)N1CCC(N2Cc3ccccc3NC2=O)CC1` as the compound, how does the pKi read?
A: 9.85

Q: With `Cc1cc(C[C@@H](NC(=O)N2CCC(N3Cc4ccccc4NC3=O)CC2)C(=O)N2CCC(N3CCCCC3)CC2)c(Cl)c2cn[nH]c12` as the compound, how does the pKi read?
A: 10.49

Q: With `O=C(N[C@H](Cc1cc(Br)c2[nH]c(=O)oc2c1)C(=O)N1CCC(N2CCCCC2)CC1)N1CCC(N2Cc3ccccc3NC2=O)CC1` as the compound, how does the pKi read?
A: 10.64

Q: With `O=C(N[C@H](Cc1cc2oc(=O)[nH]c2cc1Cl)C(=O)N1CCC(N2CCCCC2)CC1)N1CCC(N2Cc3ccccc3NC2=O)CC1` as the compound, how does the pKi read?
A: 9.55

Q: With `Cc1cc(CC(NC(=O)N2CCC(N3Cc4ccccc4NC3=O)CC2)C(=O)N2CCC(N3CCCCC3)CC2)cc2cn[nH]c12` (racemic) as the compound, how does the pKi read?
A: 10.92

Q: With `N#Cc1cc(C[C@@H](NC(=O)N2CCC(N3Cc4ccccc4NC3=O)CC2)C(=O)N2CCC(N3CCCCC3)CC2)cc2oc(=O)[nH]c12` as the compound, how does the pKi read?
A: 7.96

tested on: not listed separately; assay: Plasma concentration in marmoset at 0.03 g/kg, sc after 60 mins; type: ADME, organism-based, Callithrix jacchus; conditions: 30 mg/kg; outline: as §1

Q: With `Cc1cc(CC(NC(=O)N2CCC(N3Cc4ccccc4NC3=O)CC2)C(=O)N2CCC(N3CCCCC3)CC2)cc2cn[nH]c12` (racemic) as the compound, how does the concentration at 1 h read?
A: 13 nM

biological target: T1, Calcitonin gene-related peptide type 1 receptor; assay: (§2) Antagonist activity at CGRP receptor in human SK-N-MC cells assessed as inhibition of […]-induced cAMP production; type: functional, cell-based; conditions: not given
Outline: (§3)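 Concentration-dependent inhibition of CGRP-stimulated cAMP production measured in SK-N-MC cells expressing the human CGRP receptor. Value reported as EC50.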

Q: With `Cc1cc(C[C@@H](NC(=O)N2CCC(N3Cc4ccccc4NC3=O)CC2)C(=O)N2CCC(N3CCCCC3)CC2)cc2cn[nH]c12` as the compound, how does the pEC50 read?
A: 10.77

biological target: Calcitonin gene-related peptide type 1 receptor (Homo sapiens) (UniProt Q16602); assay: as §2; type: functional, cell-based; conditions: not given; outline: as §3
Sequence (Q16602 whole entry): as the sequence (Q16602 whole entry, one chain of several) above

Q: For `CCc1cc(CC(NC(=O)N2CCC(N3Cc4ccccc4NC3=O)CC2)C(=O)N2CCC(N3CCCCC3)CC2)cc2c(C)n[nH]c12` (racemic), which inhibition is on record?
A: Active

Q: For `O=C(NC(Cc1cc(Cl)c2[nH]ncc2c1)C(=O)N1CCC(N2CCCCC2)CC1)N1CCC(N2Cc3ccccc3NC2=O)CC1` (racemic), which inhibition is on record?
A: Active

Q: With `O=C(N[C@H](Cc1cc2oc(=O)[nH]c2cc1Br)C(=O)N1CCC(N2CCCCC2)CC1)N1CCC(N2Cc3ccccc3NC2=O)CC1` as the compound, how does the inhibition read?
A: Active

Q: For `Cc1cc(C[C@@H](NC(=O)N2CCC(N3Cc4ccccc4NC3=O)CC2)C(=O)N2CCC(N3CCCCC3)CC2)c(Cl)c2cn[nH]c12`, which inhibition is on record?
A: Active

Q: Which inhibition does the source give for `O=C(N[C@H](Cc1cc(Br)c2[nH]c(=O)oc2c1)C(=O)N1CCC(N2CCCCC2)CC1)N1CCC(N2Cc3ccccc3NC2=O)CC1` here?
A: Active

Q: For `O=C(N[C@H](Cc1cc2oc(=O)[nH]c2cc1Cl)C(=O)N1CCC(N2CCCCC2)CC1)N1CCC(N2Cc3ccccc3NC2=O)CC1`, which inhibition is on record?
A: Active

Q: With `Cc1cc(CC(NC(=O)N2CCC(N3Cc4ccccc4NC3=O)CC2)C(=O)N2CCC(N3CCCCC3)CC2)cc2cn[nH]c12` (racemic) as the compound, how does the inhibition read?
A: Active

Q: With `N#Cc1cc(C[C@@H](NC(=O)N2CCC(N3Cc4ccccc4NC3=O)CC2)C(=O)N2CCC(N3CCCCC3)CC2)cc2oc(=O)[nH]c12` as the compound, how does the inhibition read?
A: Active

biological target: T2, Cytochrome P450 3A4 (Homo sapiens, UniProt P08684); assay: Inhibition of CYP3A4 (unknown origin) using 7-benzyloxy-resorufin as substrate; type: ADME; conditions: not given
T2 sequence (P08684 whole entry): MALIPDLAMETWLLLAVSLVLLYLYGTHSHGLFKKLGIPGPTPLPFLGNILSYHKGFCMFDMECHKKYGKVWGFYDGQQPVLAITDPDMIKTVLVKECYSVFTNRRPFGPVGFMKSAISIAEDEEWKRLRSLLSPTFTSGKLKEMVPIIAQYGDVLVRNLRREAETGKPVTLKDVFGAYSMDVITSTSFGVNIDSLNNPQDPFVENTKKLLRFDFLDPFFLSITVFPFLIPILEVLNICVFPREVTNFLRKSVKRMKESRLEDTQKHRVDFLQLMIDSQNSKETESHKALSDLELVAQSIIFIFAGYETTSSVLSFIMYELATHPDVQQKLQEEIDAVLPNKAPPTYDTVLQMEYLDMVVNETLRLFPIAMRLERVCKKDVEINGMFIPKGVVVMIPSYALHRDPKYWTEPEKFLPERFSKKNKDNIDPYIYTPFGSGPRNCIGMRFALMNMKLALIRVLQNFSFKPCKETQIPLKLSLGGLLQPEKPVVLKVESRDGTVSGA

Q: With `CCc1cc(CC(NC(=O)N2CCC(N3Cc4ccccc4NC3=O)CC2)C(=O)N2CCC(N3CCCCC3)CC2)cc2c(C)n[nH]c12` (racemic) as the compound, how does the pIC50 read?
A: 5.16

Q: With `O=C(NC(Cc1cc(Cl)c2[nH]ncc2c1)C(=O)N1CCC(N2CCCCC2)CC1)N1CCC(N2Cc3ccccc3NC2=O)CC1` (racemic) as the compound, how does the pIC50 read?
A: 6.74

Q: With `Cc1cc(C[C@@H](NC(=O)N2CCC(N3Cc4ccccc4NC3=O)CC2)C(=O)N2CCC(N3CCCCC3)CC2)c(Cl)c2cn[nH]c12` as the compound, how does the pIC50 read?
A: 5.80

Q: With `O=C(N[C@H](Cc1cc(Br)c2[nH]c(=O)oc2c1)C(=O)N1CCC(N2CCCCC2)CC1)N1CCC(N2Cc3ccccc3NC2=O)CC1` as the compound, how does the pIC50 read?
A: 5.14

Q: With `O=C(N[C@H](Cc1cc2oc(=O)[nH]c2cc1Cl)C(=O)N1CCC(N2CCCCC2)CC1)N1CCC(N2Cc3ccccc3NC2=O)CC1` as the compound, how does the pIC50 read?
A: 5.30

tested on: not listed separately; assay: Reversal of CGRP-induced dilation on human intracranial arteries; type: functional, Artery; conditions: not given
Outline: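 Ex vivo human intracranial artery rings were mounted between two wire hooks on a force transducer to record tone. Rings were precontracted with 10 mM KCl and fully dilated with 1 nM haCGRP. Dilation was then reversed by cumulative half-log additions of antagonist.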

Q: With `Cc1cc(C[C@@H](NC(=O)N2CCC(N3Cc4ccccc4NC3=O)CC2)C(=O)N2CCC(N3CCCCC3)CC2)cc2cn[nH]c12` as the compound, how does the pEC50 read?
A: 10.30

tested on: not listed separately; assay: Plasma concentration in marmoset at 0.03 g/kg, sc after 105 mins; type: ADME, organism-based, Callithrix jacchus; conditions: 30 mg/kg; outline: as §1

Q: For `Cc1cc(CC(NC(=O)N2CCC(N3Cc4ccccc4NC3=O)CC2)C(=O)N2CCC(N3CCCCC3)CC2)cc2cn[nH]c12` (racemic), which concentration at 1.75 h is on record?
A: 11 nM

biological target: T2, Cytochrome P450 3A4; assay: Inhibition of CYP3A4 (unknown origin) using 7-benzyloxy-4-trifluoromethylcoumarin as substrate; type: ADME; conditions: not given

Q: With `CCc1cc(CC(NC(=O)N2CCC(N3Cc4ccccc4NC3=O)CC2)C(=O)N2CCC(N3CCCCC3)CC2)cc2c(C)n[nH]c12` (racemic) as the compound, how does the pIC50 read?
A: < 4.40

Q: With `O=C(NC(Cc1cc(Cl)c2[nH]ncc2c1)C(=O)N1CCC(N2CCCCC2)CC1)N1CCC(N2Cc3ccccc3NC2=O)CC1` (racemic) as the compound, how does the pIC50 read?
A: 4.89

Q: With `Cc1cc(C[C@@H](NC(=O)N2CCC(N3Cc4ccccc4NC3=O)CC2)C(=O)N2CCC(N3CCCCC3)CC2)c(Cl)c2cn[nH]c12` as the compound, how does the pIC50 read?
A: 5.46

Q: With `O=C(N[C@H](Cc1cc(Br)c2[nH]c(=O)oc2c1)C(=O)N1CCC(N2CCCCC2)CC1)N1CCC(N2Cc3ccccc3NC2=O)CC1` as the compound, how does the pIC50 read?
A: < 4.40

Q: With `O=C(N[C@H](Cc1cc2oc(=O)[nH]c2cc1Cl)C(=O)N1CCC(N2CCCCC2)CC1)N1CCC(N2Cc3ccccc3NC2=O)CC1` as the compound, how does the pIC50 read?
A: < 4.40
